Source: PubChem BioAssay AID651576 (The Scripps Research Institute Molecular Screening Center, 2012)
The source made the active and inactive calls.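 Rule for the calls: active = inhibition of at least 50%, averaged over three replicate wells; inactive = inhibition below 50%.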

tested on: HCV core protein (core106) dimerization, Hepatitis C virus; assay: HCV core106 dimerization inhibitors, late-stage follow-up, biochemical, AlphaScreen luminescence, single dose 15 µM, powder samples (AID 651576); conditions: AlphaScreen GST/Flag-core106 dimerization, at 15 µM, stronger effect = higher value
In short: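 Assay system – HCV core106 dimerization between GST-tagged and Flag-tagged core106 proteins · Quantity – 150 nM of each tagged core106 protein · Repeats – three replicate wells per compound, averaged · Detection – AlphaScreen luminescence · Read-out – percent inhibition of AlphaScreen signal versus uninhibited protein-only wells · Incubation – protein preincubation 1 h at room temperature, 1 h per bead step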

| inhibition | SMILES |
| --- | --- |
| < 50% (inactive) | Cc1ccc(Cc2c(C)nc3nc(SCC(=O)NCCN4CCN(S(C)(=O)=O)CC4)nn3c2C)cc1 |
| 43% (inactive) | Cc1ccc(Cc2c(C)nc3nc(SCC(=O)NCCC(C)C)nn3c2C)cc1 |
| 79% | Cc1ccc(Cc2c(C)nc3nc(SCC(=O)NCCN4CCCN(S(=O)(=O)c5ccc(C)cc5)CC4)nn3c2C)cc1 |
| 41% (inactive) | Cc1ccc(Cc2c(C)nc3nc(SCC(=O)N4CCCCC4)nn3c2C)cc1 |
